Reference: PMC9279629 (Acta Pharmaceutica Sinica. B, 2021)

Key:
[1] = tested on: PDE1A/B/C, PDE2A, PDE3A/B, PDE4A/B/C/D, PDE5A, PDE7A, PDE8A, PDE9A; test: PDE selectivity panel, fluorescence polarization, single dose 5 μmol/L; type: biochemical; conditions: concentrations up to 5 μmol/L
PDE10A = PDE10A (Homo sapiens, UniProt Q9Y233); test: PDE10A inhibition, fluorescence polarization; type: biochemical
Summary of the method: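 Test compound was dissolved in DMSO, stored at −20 °C and tested in a 10-point, 3-fold serial dilution from a top concentration of 1 µmol/L (n = 3). Enzyme activity was read by fluorescence polarization, and IC50 was derived from the concentration–response data.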

Sequence of PDE10A (Q9Y233 whole entry): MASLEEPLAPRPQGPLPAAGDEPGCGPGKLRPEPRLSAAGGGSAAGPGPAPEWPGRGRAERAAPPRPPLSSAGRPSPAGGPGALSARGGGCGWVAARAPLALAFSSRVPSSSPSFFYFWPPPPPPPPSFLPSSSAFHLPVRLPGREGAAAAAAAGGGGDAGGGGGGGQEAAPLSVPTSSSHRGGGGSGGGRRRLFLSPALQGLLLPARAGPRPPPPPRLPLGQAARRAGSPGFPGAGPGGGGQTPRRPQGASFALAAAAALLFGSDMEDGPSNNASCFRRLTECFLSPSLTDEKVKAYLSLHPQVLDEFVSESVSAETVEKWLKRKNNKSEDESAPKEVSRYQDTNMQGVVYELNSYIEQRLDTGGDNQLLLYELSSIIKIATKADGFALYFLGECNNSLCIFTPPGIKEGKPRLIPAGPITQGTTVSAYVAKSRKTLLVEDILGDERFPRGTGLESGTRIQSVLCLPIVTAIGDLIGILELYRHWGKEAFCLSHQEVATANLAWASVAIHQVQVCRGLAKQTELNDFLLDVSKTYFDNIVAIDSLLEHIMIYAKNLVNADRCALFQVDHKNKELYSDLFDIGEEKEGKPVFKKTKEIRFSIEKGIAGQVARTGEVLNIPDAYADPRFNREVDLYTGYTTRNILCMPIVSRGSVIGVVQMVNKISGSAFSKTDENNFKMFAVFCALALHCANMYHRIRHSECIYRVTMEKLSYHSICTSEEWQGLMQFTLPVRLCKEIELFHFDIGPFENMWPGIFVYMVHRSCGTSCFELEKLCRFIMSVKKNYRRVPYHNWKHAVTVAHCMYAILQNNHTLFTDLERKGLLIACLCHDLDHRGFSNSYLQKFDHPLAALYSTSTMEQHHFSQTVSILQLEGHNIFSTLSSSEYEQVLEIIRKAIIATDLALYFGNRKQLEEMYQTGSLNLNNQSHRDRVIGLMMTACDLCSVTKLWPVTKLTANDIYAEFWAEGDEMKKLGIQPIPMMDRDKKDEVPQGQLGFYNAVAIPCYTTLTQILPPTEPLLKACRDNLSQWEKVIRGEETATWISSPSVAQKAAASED

SMILES: Cc1ccc2c(=O)n(-c3ccc(F)cc3)c(CCN3C(=O)c4cccc(OC(C)C)c4C3=O)nc2c1 [compound 9, 2-(2-(3-(4-Fluorophenyl)-7-methyl-4-oxo-3,4-dihydroquinazolin-2-yl)ethyl)-4-isopropoxyisoindoline-1,3-dione]
- inhibition of other PDE subtypes [1]: no significant inhibition
- IC50 (PDE10A): 2.07 nM
